# Assay results taken from ChEMBL document CHEMBL4715736, “Identification of anticancer agents based on the thieno[2,3-b]pyridine and 1H-pyrazole molecular scaffolds” (2016).
# System: Malme-3M
# Test: Growth inhibition of human Malme-3M cells incubated for 48 hrs by sulforhodamine B assay
# Format: functional
# Conditions: not given
# In short: (§1)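 NCI60 panel at the NCI Developmental Therapeutics Program. Only compounds active in the 10 µM screen went to dose-response testing. GI50, the concentration giving 50% of maximal inhibition of proliferation, and TGI, the concentration giving total growth inhibition, were derived from the dose-response curves.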
SMILES,GI50,LC50,TGI
Cc1cc(C)c(NC(=O)c2sc3nc4c(cc3c2N)CN(Cc2ccccc2)CC4)c(C)c1,3.44 µM,> 100 µM,42 µM

# System: LOX IMVI
# Test: Growth inhibition of human LOX IMVI cells assessed as cell growth at 0.01 uM incubated for 48 hrs by sulforhodamine B assay relative to control
# Format: functional
# Conditions: read-out: Activity
row,SMILES,growth at 0.01 µM
1,Cc1cc(C)c(NC(=O)c2sc3nc4c(cc3c2N)CN(Cc2ccccc2)CC4)c(C)c1,99%

# System: 786-0
# Test: Growth inhibition of human 786-0 cells assessed as cell growth at 0.01 uM incubated for 48 hrs by sulforhodamine B assay relative to control
# Format: functional
# Conditions: read-out: Activity
# In short: (§2)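 NCI Developmental Therapeutics Program NCI60 panel. Compounds that were active in the 10 µM one-dose screen went on to dose–response testing. Growth at each concentration is expressed relative to untreated control (100%). GI50 (concentration giving 50% of maximal inhibition of proliferation) and TGI (concentration giving total growth inhibition) were derived from the curves.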
row,SMILES,growth at 0.01 µM
1,Cc1cc(C)c(NC(=O)c2sc3nc4c(cc3c2N)CN(Cc2ccccc2)CC4)c(C)c1,91%

# System: NCI-H460
# Test: Growth inhibition of human NCI-H460 cells incubated for 48 hrs by sulforhodamine B assay
# Format: functional
# Conditions: not given
# In short: as §1
SMILES,GI50,LC50,TGI
Cc1cc(C)c(NC(=O)c2sc3nc4c(cc3c2N)CN(Cc2ccccc2)CC4)c(C)c1,3.29 µM,> 100 µM,16.3 µM

# System: OVCAR-5
# Test: Growth inhibition of human OVCAR-5 cells assessed as cell growth at 0.01 uM incubated for 48 hrs by sulforhodamine B assay relative to control
# Format: functional
# Conditions: read-out: Activity
row,SMILES,growth at 0.01 µM
1,Cc1cc(C)c(NC(=O)c2sc3nc4c(cc3c2N)CN(Cc2ccccc2)CC4)c(C)c1,90%

# System: CAKI-1
# Test: Growth inhibition of human CAKI-1 cells assessed as cell growth at 0.1 uM incubated for 48 hrs by sulforhodamine B assay relative to control
# Format: functional
# Conditions: read-out: Activity
# In short: as §2
row,SMILES,growth at 0.1 µM
1,Cc1cc(C)c(NC(=O)c2sc3nc4c(cc3c2N)CN(Cc2ccccc2)CC4)c(C)c1,90%

# System: SW-620
# Test: Growth inhibition of human SW-620 cells assessed as cell growth at 0.01 uM incubated for 48 hrs by sulforhodamine B assay relative to control
# Format: functional
# Conditions: read-out: Activity
row,SMILES,growth at 0.01 µM
1,Cc1cc(C)c(NC(=O)c2sc3nc4c(cc3c2N)CN(Cc2ccccc2)CC4)c(C)c1,95%

# System: SF-268
# Test: Growth inhibition of human SF-268 cells assessed as cell growth at 0.1 uM incubated for 48 hrs by sulforhodamine B assay relative to control
# Format: functional
# Conditions: read-out: Activity
row,SMILES,growth at 0.1 µM
1,Cc1cc(C)c(NC(=O)c2sc3nc4c(cc3c2N)CN(Cc2ccccc2)CC4)c(C)c1,100%

# System: NCI/ADR-RES
# Test: Growth inhibition of human NCI/ADR-RES cells assessed as cell growth at 0.1 uM incubated for 48 hrs by sulforhodamine B assay relative to control
# Format: functional
# Conditions: read-out: Activity
row,SMILES,growth at 0.1 µM
1,Cc1cc(C)c(NC(=O)c2sc3nc4c(cc3c2N)CN(Cc2ccccc2)CC4)c(C)c1,100%

# System: U-251
# Test: Growth inhibition of human U-251 cells assessed as cell growth at 1 uM incubated for 48 hrs by sulforhodamine B assay relative to control
# Format: functional
# Conditions: read-out: Activity
row,SMILES,growth at 1 µM
1,Cc1cc(C)c(NC(=O)c2sc3nc4c(cc3c2N)CN(Cc2ccccc2)CC4)c(C)c1,92%

# System: M14
# Test: Growth inhibition of human M14 cells assessed as cell growth at 0.1 uM incubated for 48 hrs by sulforhodamine B assay relative to control
# Format: functional
# Conditions: read-out: Activity
row,SMILES,growth at 0.1 µM
1,Cc1cc(C)c(NC(=O)c2sc3nc4c(cc3c2N)CN(Cc2ccccc2)CC4)c(C)c1,94%

# System: OVCAR-5
# Test: Growth inhibition of human OVCAR-5 cells assessed as cell growth at 100 uM incubated for 48 hrs by sulforhodamine B assay relative to control
# Format: functional
# Conditions: read-out: Activity
row,SMILES,growth at 100 µM
1,Cc1cc(C)c(NC(=O)c2sc3nc4c(cc3c2N)CN(Cc2ccccc2)CC4)c(C)c1,14%

# System: CAKI-1
# Test: Growth inhibition of human CAKI-1 cells assessed as cell growth at 0.01 uM incubated for 48 hrs by sulforhodamine B assay relative to control
# Format: functional
# Conditions: read-out: Activity
# In short: as §2
row,SMILES,growth at 0.01 µM
1,Cc1cc(C)c(NC(=O)c2sc3nc4c(cc3c2N)CN(Cc2ccccc2)CC4)c(C)c1,88%

# System: U-251
# Test: Growth inhibition of human U-251 cells incubated for 48 hrs by sulforhodamine B assay
# Format: functional
# Conditions: not given
# In short: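 NCI DTP 60-line human tumour panel. Dose-response curves were run only for ligands active in the initial 10 µM screen. GI50 (concentration giving 50% of maximal inhibition of proliferation) and TGI (concentration giving total growth inhibition) were derived from these curves.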
SMILES,GI50,LC50 (concentration killing 50% of cells),TGI
Cc1cc(C)c(NC(=O)c2sc3nc4c(cc3c2N)CN(Cc2ccccc2)CC4)c(C)c1,4.35 µM,> 100 µM,24.2 µM

# System: SN12C
# Test: Growth inhibition of human SN12C cells assessed as cell growth at 100 uM incubated for 48 hrs by sulforhodamine B assay relative to control
# Format: functional
# Conditions: read-out: Activity
row,SMILES,growth at 100 µM
1,Cc1cc(C)c(NC(=O)c2sc3nc4c(cc3c2N)CN(Cc2ccccc2)CC4)c(C)c1,12%

# System: Malme-3M
# Test: Growth inhibition of human Malme-3M cells assessed as cell growth at 0.1 uM incubated for 48 hrs by sulforhodamine B assay relative to control
# Format: functional
# Conditions: read-out: Activity
row,SMILES,growth at 0.1 µM
1,Cc1cc(C)c(NC(=O)c2sc3nc4c(cc3c2N)CN(Cc2ccccc2)CC4)c(C)c1,102%

# System: HOP-92
# Test: Growth inhibition of human HOP-92 cells incubated for 48 hrs by sulforhodamine B assay
# Format: functional
# Conditions: not given
# In short: as §1
row,SMILES,GI50
1,Cc1cc(C)c(NC(=O)c2sc3nc4c(cc3c2N)CN(Cc2ccccc2)CC4)c(C)c1,0.877 µM
